Source: ChEMBL document CHEMBL1142957, “Total structure and inhibition of tumor cell proliferation of laxaphycins” (J Med Chem, 2007)
Each block holds one molecule with its values, some of them ahead of it.

Key:
CEM-VLB [1] = experiment: Interaction index, ratio of IC50 for CEM/VLB100 cells in presence of 0.2 uM laxaphycin A/IC50 for CEM/VLB100 cells; type: functional, Homo sapiens
CEM-VLB [2] = experiment: Interaction index, ratio of IC50 for CEM/VLB100 cells in presence of 0.4 uM laxaphycin A/IC50 for CEM/VLB100 cells; type: functional, Homo sapiens
CEM-VLB [3] = experiment: Interaction index, ratio of IC50 for CEM/VLB100 cells in presence of 1 uM laxaphycin A/IC50 for CEM/VLB100 cells; type: functional, Homo sapiens
CEM-VLB [4] = experiment: Interaction index, ratio of IC50 for CEM/VLB100 cells in presence of 2 uM laxaphycin A/IC50 for CEM/VLB100 cells; type: functional, Homo sapiens
[5] = Cytotoxicity against human PA1 cells after 48 hrs by RRT; type: cell-based; details: pa-1, 48 h
Summary of the method: (§1)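 Adherent lines in supplemented Glutamax MEM, 37 °C, 5% CO2. Seeded 5 × 10³ cells/well, adhered 16 h, then treated 48 h continuously, alone or in combination, in 0.5% DMSO (solvent control). Resazurin 25 µg/mL in MEM added, 1 h at 37 °C, fluorescence 530/590 nm. Survival = % of control after blank subtraction; IC50 from concentration–survival curve. Two independent assays in triplicate.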

[6] = Cytotoxicity against human PA1 cells after 48 hrs by Hoechst 33342 assay; type: cell-based; details: pa-1, 48 h
Summary of the method: (§2)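 Adherent lines in Glutamax MEM with Earle's salts, FCS, vitamins, pyruvate, NEAA, glutamine, gentamycin. Seeded 5 × 10³ cells/well, adhered 16 h, then 48 h continuous exposure in 0.5% DMSO (solvent control). After resazurin read, cells PBS-rinsed and stored at −80 °C. Then thawed and given 30 µg/mL Hoechst 33342 in Tris pH 7.4/EDTA/NaCl buffer, 1 h at 37 °C, fluorescence 360/460 nm (DNA ∝ biomass). Two independent assays in triplicate, mean ± SD.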

[7] = Cytotoxicity against human […] cells after 48 hrs by RRT; type: cell-based; summary of the method: as §1
[8] = Cytotoxicity against human […] cells after 48 hrs by Hoechst 33342 assay; type: cell-based; summary of the method: as §2
[9] = Cytotoxicity against human M4Beu cells after 48 hrs by RRT; type: cell-based; summary of the method: as §1
[10] = Cytotoxicity against human M4Beu cells after 48 hrs by Hoechst 33342 assay; type: cell-based; summary of the method: as §2
MCF7 [11] = experiment: Cytotoxicity against human MCF7 cells after 48 hrs by RRT; type: cell-based; details: MCF7, 48 h; summary of the method: as §1
MCF7 [12] = experiment: Cytotoxicity against human MCF7 cells after 48 hrs by Hoechst 33342 assay; type: cell-based; details: MCF7, 48 h; summary of the method: as §2
DLD-1 [13] = experiment: Cytotoxicity against human DLD1cells after 48 hrs by RRT; type: cell-based; details: dld-1, 48 h; summary of the method: as §1
DLD-1 [14] = experiment: Cytotoxicity against human DLD1cells after 48 hrs by Hoechst 33342 assay; type: cell-based; details: dld-1, 48 h; summary of the method: as §2
PC-3 [15] = experiment: Cytotoxicity against human androgen-resistant PC3 cells after 48 hrs by RRT; type: cell-based; details: PC-3, 48 h; summary of the method: as §1
PC-3 [16] = experiment: Cytotoxicity against human androgen-resistant PC3 cells after 48 hrs by Hoechst 33342 assay; type: cell-based; details: PC-3, 48 h; summary of the method: as §2
[17] = Cytotoxicity against human fibroblasts after 48 hrs by RRT; type: cell-based; details: fibroblast; summary of the method: as §1
[18] = Cytotoxicity against human fibroblasts after 48 hrs by Hoechst 33342 assay; type: cell-based; details: fibroblast; summary of the method: as §2
L929 [19] = experiment: Cytotoxicity against mouse L929 cells after 48 hrs by RRT; type: cell-based; details: l929, 48 h; summary of the method: as §1
L929 [20] = experiment: Cytotoxicity against mouse L929 cells after 48 hrs by Hoechst 33342 assay; type: cell-based; details: l929, 48 h; summary of the method: as §2
CCRF-CEM [21] = experiment: Cytotoxicity against drug-sensitive CCRF-CEM cells after 72 hrs; type: cell-based; details: Homo sapiens
Summary of the method: (§3)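 Leukemic lymphoblasts (parent CCRF-CEM, Pgp-overexpressing CEM/VLB100, topo II-altered CEM/VM-1) grown in RPMI 1640 with 10% FCS and antibiotics, 37 °C, 5% CO2. Serial dilutions in medium added to 2 × 10⁵ cells/mL for 3 days, medium not renewed. Survivors counted on a Coulter counter. Triplicate, averaged.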

[22] = Cytotoxicity against vinblastine-resistant CEM/VLB100 cells after 72 hrs; type: cell-based; details: Homo sapiens, CEM/VLB100, 72 h; summary of the method: as §3
[23] = Cytotoxicity against teniposide-resistant CEM/VM1 cells after 72 hrs; type: cell-based; details: Homo sapiens, CEM-VM1, 72 h; summary of the method: as §3
CCRF-CEM [24] = experiment: Ratio of IC50 for vinblastine-resistant CEM/VLB100 cells over IC50 for drug-sensitive CCRF-CEM cells; type: functional, Homo sapiens
CCRF-CEM [25] = experiment: Ratio of IC50 for teniposide-resistant CEM/VM1 cells over IC50 for drug-sensitive CCRF-CEM cells; type: functional, Homo sapiens
CCRF-CEM [26] = experiment: Antiproliferative activity against drug-sensitive CCRF-CEM cells after 72 hrs in presence of 0.2 uM laxaphycin A; type: functional, cell-based; details: Homo sapiens; summary of the method: as §3
CCRF-CEM [27] = experiment: Antiproliferative activity against drug-sensitive CCRF-CEM cells after 72 hrs in presence of 0.4 uM laxaphycin A; type: functional, cell-based; details: Homo sapiens; summary of the method: as §3
CCRF-CEM [28] = experiment: Antiproliferative activity against drug-sensitive CCRF-CEM cells after 72 hrs in presence of 1 uM laxaphycin A; type: functional, cell-based; details: Homo sapiens; summary of the method: as §3
CCRF-CEM [29] = experiment: Antiproliferative activity against drug-sensitive CCRF-CEM cells after 72 hrs in presence of 2 uM laxaphycin A; type: functional, cell-based; details: Homo sapiens; summary of the method: as §3
CEM-VLB [30] = experiment: Antiproliferative activity against vinblastine-resistant CEM/VLB100 after 72 hrs in presence of 0.2 uM laxaphycin A; type: functional, cell-based; details: Homo sapiens; summary of the method: as §3
CEM-VLB [31] = experiment: Antiproliferative activity against vinblastine-resistant CEM/VLB100 after 72 hrs in presence of 0.4 uM laxaphycin A; type: functional, cell-based; details: Homo sapiens; summary of the method: as §3
CEM-VLB [32] = experiment: Antiproliferative activity against vinblastine-resistant CEM/VLB100 after 72 hrs in presence of 1 uM laxaphycin A; type: functional, cell-based; details: Homo sapiens; summary of the method: as §3
CEM-VLB [33] = experiment: Antiproliferative activity against vinblastine-resistant CEM/VLB100 after 72 hrs in presence of 2 uM laxaphycin A; type: functional, cell-based; details: Homo sapiens; summary of the method: as §3
CEM-VM1 [34] = experiment: Antiproliferative activity against teniposide-resistant CEM/VM1 after 72 hrs in presence of 0.2 uM laxaphycin A; type: functional, cell-based; details: Homo sapiens, CEM-VM1, 72 h; summary of the method: as §3
CEM-VM1 [35] = experiment: Antiproliferative activity against teniposide-resistant CEM/VM1 after 72 hrs in presence of 0.4 uM laxaphycin A; type: functional, cell-based; details: Homo sapiens, CEM-VM1, 72 h; summary of the method: as §3
CEM-VM1 [36] = experiment: Antiproliferative activity against teniposide-resistant CEM/VM1 after 72 hrs in presence of 1 uM laxaphycin A; type: functional, cell-based; details: Homo sapiens, CEM-VM1, 72 h; summary of the method: as §3
CEM-VM1 [37] = experiment: Antiproliferative activity against teniposide-resistant CEM/VM1 after 72 hrs in presence of 2 uM laxaphycin A; type: functional, cell-based; details: Homo sapiens, CEM-VM1, 72 h; summary of the method: as §3
DLD-1 [38] = experiment: Survival of human DLD1 cells at 2 uM after 48 hrs by RRT assay; type: functional
Summary of the method: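 Adherent cells cultured in Glutamax Eagle's MEM with Earle's salts, fetal calf serum, vitamins, pyruvate, nonessential amino acids, glutamine and gentamycin at 37 °C, 5% CO2. Seeded 5 × 10³ cells/well, 16 h adhesion, then 48 h continuous exposure in 0.5% DMSO, alone or combined. Resazurin (25 µg/mL in MEM) added for 1 h at 37 °C, fluorescence 530/590 nm; survival as percentage of solvent controls after blank subtraction; two independent experiments in triplicate, averaged.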

DLD-1 [39] = experiment: Increase in cytotoxicity in human DLD1 cells at 2 uM after 48 hrs in presence of 1 uM laxaphycin A by RRT assay; type: cell-based; details: dld-1, 48 h; summary of the method: as §1
DLD-1 [40] = experiment: Increase in cytotoxicity in human DLD1 cells at 2 uM after 48 hrs in presence of 1.5 uM laxaphycin A by RRT assay; type: cell-based; details: dld-1, 48 h; summary of the method: as §1
DLD-1 [41] = experiment: Increase in cytotoxicity in human DLD1 cells at 2 uM after 48 hrs in presence of 2 uM laxaphycin A by RRT assay; type: cell-based; details: dld-1, 48 h; summary of the method: as §1
CCRF-CEM [42] = experiment: Interaction index, ratio of IC50 for CCRF-CEM cells in presence of 0.2 uM laxaphycin A/IC50 for CCRF-CEM cells; type: functional, Homo sapiens
CCRF-CEM [43] = experiment: Interaction index, ratio of IC50 for CCRF-CEM cells in presence of 0.4 uM laxaphycin A/IC50 for CCRF-CEM cells; type: functional, Homo sapiens
CCRF-CEM [44] = experiment: Interaction index, ratio of IC50 for CCRF-CEM cells in presence of 1 uM laxaphycin A/IC50 for CCRF-CEM cells; type: functional, Homo sapiens
CCRF-CEM [45] = experiment: Interaction index, ratio of IC50 for CCRF-CEM cells in presence of 2 uM laxaphycin A/IC50 for CCRF-CEM cells; type: functional, Homo sapiens
CEM-VM1 [46] = experiment: Interaction index, ratio of IC50 for CEM/VM1 cells in presence of 0.2 uM laxaphycin A/IC50 for CEM/VM1 cells; type: functional, Homo sapiens
CEM-VM1 [47] = experiment: Interaction index, ratio of IC50 for CEM/VM1 cells in presence of 0.4 uM laxaphycin A/IC50 for CEM/VM1 cells; type: functional, Homo sapiens
CEM-VM1 [48] = experiment: Interaction index, ratio of IC50 for CEM/VM1 cells in presence of 1 uM laxaphycin A/IC50 for CEM/VM1 cells; type: functional, Homo sapiens
CEM-VM1 [49] = experiment: Interaction index, ratio of IC50 for CEM/VM1 cells in presence of 2 uM laxaphycin A/IC50 for CEM/VM1 cells; type: functional, Homo sapiens

IC50 (CCRF-CEM [26]): 0.62 µM
IC50 (CCRF-CEM [27]): 0.5 µM
IC50 (CCRF-CEM [28]): 0.41 µM
IC50 (CCRF-CEM [29]): 0.35 µM
Compound: CCCCCCC[C@@H]1CC(=O)N[C@@H](C(C)C)C(=O)N[C@@H]([C@@H](O)C(C)C)C(=O)N[C@@H](C)C(=O)N[C@H]([C@@H](O)C(C)C)C(=O)N[C@@H](CCC(N)=O)C(=O)N(C)[C@@H]([C@@H](C)CC)C(=O)N[C@H]([C@@H](O)C(N)=O)C(=O)N[C@@H]([C@@H](C)O)C(=O)N2CCC[C@H]2C(=O)N[C@H](CC(C)C)C(=O)N[C@@H]([C@@H](C)O)C(=O)N1 [LAXAPHYCIN B]
Ratio IC50 (CEM-VLB [1]): 0.9
Ratio IC50 (CEM-VLB [2]): 0.56
Ratio IC50 (CEM-VLB [3]): 0.35
Ratio IC50 (CEM-VLB [4]): 0.32
Activity [5]: Dose-dependent effect
Activity [6]: Dose-dependent effect
Activity [7]: Dose-dependent effect
Activity [8]: Dose-dependent effect
IC50 [9]: 0.4 µM
IC50 [10]: 0.3 µM
IC50 (MCF7 [11]): 1 µM
IC50 (MCF7 [12]): 0.5 µM
Activity (DLD-1 [13]): Dose-dependent effect
Activity (DLD-1 [14]): Dose-dependent effect
IC50 (PC-3 [15]): 0.8 µM
IC50 (PC-3 [16]): 0.58 µM
Activity [17]: Dose-dependent effect
Activity [18]: Dose-dependent effect
Activity (L929 [19]): Dose-dependent effect
Activity (L929 [20]): Dose-dependent effect
IC50 (CCRF-CEM [21]): 1.11 µM
IC50 [22]: 1.02 µM
IC50 [23]: 1.37 µM
Ratio IC50 (CCRF-CEM [24]): 0.9
Ratio IC50 (CCRF-CEM [25]): 1.2
IC50 (CEM-VLB [30]): 0.92 µM
IC50 (CEM-VLB [31]): 0.57 µM
IC50 (CEM-VLB [32]): 0.36 µM
IC50 (CEM-VLB [33]): 0.33 µM
IC50 (CEM-VM1 [34]): 0.72 µM
IC50 (CEM-VM1 [35]): 0.6 µM
IC50 (CEM-VM1 [36]): 0.43 µM
IC50 (CEM-VM1 [37]): 0.41 µM
Activity (DLD-1 [38]): 90%
Activity (DLD-1 [39]): Active
Activity (DLD-1 [40]): Active
Activity (DLD-1 [41]): Active
Ratio IC50 (CCRF-CEM [42]): 0.56
Ratio IC50 (CCRF-CEM [43]): 0.45
Ratio IC50 (CCRF-CEM [44]): 0.41
Ratio IC50 (CCRF-CEM [45]): 0.32
Ratio IC50 (CEM-VM1 [46]): 0.53
Ratio IC50 (CEM-VM1 [47]): 0.44
Ratio IC50 (CEM-VM1 [48]): 0.32
Ratio IC50 (CEM-VM1 [49]): 0.3

Compound: CC[C@]1(O)C[C@@H]2CN(CCc3c([nH]c4ccccc34)[C@@](C(=O)OC)(c3cc4c(cc3OC)N(C)[C@H]3[C@@](O)(C(=O)OC)[C@H](OC(C)=O)[C@]5(CC)C=CCN6CC[C@]43[C@@H]65)C2)C1 [VINBLASTINE]
IC50 (CCRF-CEM [21]): 0.004 µM
IC50 [22]: 0.356 µM
IC50 [23]: 0.008 µM
Ratio IC50 (CCRF-CEM [24]): 89
Ratio IC50 (CCRF-CEM [25]): 2
